Data reported in ChEMBL document CHEMBL1255487, “Preclinical evaluation of the antifolate QN254, 5-chloro- N'6'-(2,5-dimethoxy-benzyl)-quinazoline-2,4,6-triamine, as an antimalarial drug candidate” (Antimicrob Agents Chemother, 2010).
The source made the active and inactive calls. No cut-off for these calls is given here.

What was measured:
Plasmodium berghei [1] = assay: Antimalarial activity against Plasmodium berghei ANKA infected in NMRI mice (Mus musculus) assessed as reduction in parasitemia at 3 times 30 mg/kg, perorally measured on day 3 postinfection; format: functional; design: scale not given: the % may be the effect or the level left; conditions: route oral
Procedure, shortened: (§1)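 P. berghei ANKA given intravenously to groups of 5 female NMRI mice (20–22 g): 0.2 ml of 1 × 10^8 parasitized erythrocytes/ml from a donor mouse. Oral dosing in 0.5% carboxymethyl cellulose. Parasitemia counted by microscopy. Activity is the control-minus-treated parasitemia difference, expressed as percent of untreated controls.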

Plasmodium berghei [2] = assay: Antimalarial activity against Plasmodium berghei ANKA infected in NMRI mice (Mus musculus) assessed as survival rate at 10 mg/kg, perorally administered as single dose; format: functional; conditions: route oral
Procedure, shortened: (§2)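 Infection: 5 female NMRI mice (20–22 g) per group, inoculated intravenously with 0.2 ml of donor blood at 1 × 10^8 parasitized erythrocytes/ml. Oral administration in 0.5% carboxymethyl cellulose. Survival time recorded up to 30 days after infection and averaged per group.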

Plasmodium berghei [3] = assay: Antimalarial activity against Plasmodium berghei ANKA infected in NMRI mice (Mus musculus) assessed as survival rate at 30 mg/kg, perorally administered as single dose; format: functional; conditions: route oral; procedure, shortened: as §2
Plasmodium berghei [4] = assay: Antimalarial activity against Plasmodium berghei ANKA infected in NMRI mice (Mus musculus) assessed as survival rate at 60 mg/kg, perorally administered as single dose; format: functional; conditions: route oral; procedure, shortened: as §2
Plasmodium berghei [5] = assay: Antimalarial activity against Plasmodium berghei ANKA infected in NMRI mice (Mus musculus) assessed as survival rate at 100 mg/kg, perorally administered as single dose; format: functional; conditions: route oral; procedure, shortened: as §2
Plasmodium berghei [6] = assay: Antimalarial activity against Plasmodium berghei ANKA infected in NMRI mice (Mus musculus) assessed as mean survival time at 3 times 100 mg/kg, perorally; format: functional, organism-based; design: dose 100 mg/kg
Plasmodium berghei [7] = assay: Antimalarial activity against Plasmodium berghei ANKA infected in NMRI mice (Mus musculus) assessed as cure rate at 30 mg/kg, perorally administered as single dose […]; format: functional; conditions: route oral
Procedure, shortened: (§3)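 Female NMRI mice (20–22 g), 5 per group, infected intravenously with 0.2 ml of 1 × 10^8 parasitized erythrocytes/ml from a fresh donor mouse. Compound suspended in 0.5% carboxymethyl cellulose and given orally. Survival followed to day 30 post-infection; an animal was scored cured if it survived to day 30 without parasites.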

Plasmodium berghei [8] = assay: Antimalarial activity against Plasmodium berghei ANKA infected in NMRI mice (Mus musculus) assessed as cure rate at 60 mg/kg, perorally administered as single dose […]; format: functional; conditions: route oral; procedure, shortened: as §3
Plasmodium berghei [9] = assay: Antimalarial activity against Plasmodium berghei ANKA infected in NMRI mice (Mus musculus) assessed as cure rate at 100 mg/kg, perorally administered as single dose measured on […]; format: functional; conditions: route oral; procedure, shortened: as §3
Plasmodium berghei [10] = assay: Antimalarial activity against Plasmodium berghei ANKA infected in NMRI mice (Mus musculus) assessed as cure rate at 3 times 30 mg/kg, perorally measured […]; format: functional; conditions: route oral; procedure, shortened: as §3
Plasmodium berghei [11] = assay: Antimalarial activity against Plasmodium berghei ANKA infected in NMRI mice (Mus musculus) assessed as cure rate at 3 times 100 mg/kg, perorally measured on […]; format: functional; conditions: route oral; procedure, shortened: as §3
Mus musculus [12] = assay: Toxicity in NMRI mice (Mus musculus) infected with Plasmodium berghei ANKA at 15 mg/kg, perorally administered as single dose measured up to 30 days postinfection; format: organism-based; design: dose 15 mg/kg, route oral; conditions: in vivo, po, 720 h
Mus musculus [13] = assay: Toxicity in NMRI mice (Mus musculus) infected with Plasmodium berghei ANKA at 30 mg/kg, perorally administered as single dose measured up to 30 days postinfection; format: organism-based; design: dose 30 mg/kg, route oral; conditions: in vivo, po, 720 h
Mus musculus [14] = assay: Toxicity in NMRI mice (Mus musculus) infected with Plasmodium berghei ANKA at 3 times 30 mg/kg, perorally measured up to 30 days postinfection; format: organism-based; design: dose 30 mg/kg, route oral; conditions: in vivo, po, 720 h
[15] = Binding affinity to wild type Plasmodium falciparum DHFR by competitive binding assay
Dihydrofolate reductase = target: T1, Dihydrofolate reductase (Homo sapiens, UniProt P00374); assay: Binding affinity to human recombinant DHFR expressed in Escherichia coli BL21(DE3) by competitive binding assay
T1 sequence (P00374 whole entry): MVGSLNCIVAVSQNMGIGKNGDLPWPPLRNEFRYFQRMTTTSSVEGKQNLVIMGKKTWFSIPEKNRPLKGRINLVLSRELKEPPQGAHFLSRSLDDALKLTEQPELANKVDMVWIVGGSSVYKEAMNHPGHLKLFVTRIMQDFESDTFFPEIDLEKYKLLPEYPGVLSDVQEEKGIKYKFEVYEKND

Plasmodium falciparum [16] = assay: Antimalarial activity against pyrimethamine-resistant Plasmodium falciparum clinical isolate harboring S108N, C59R mutation in DHFR assessed as decrease in parasitaemia; format: functional, organism-based
Procedure, shortened: (§4)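 P. falciparum grown in RPMI 1640 with 10% (v/v) human serum, 25 mM bicarbonate, 2 mM glutamine, 25 mM HEPES, 5 nM para-aminobenzoic acid and 23 nM folic acid. Parasites exposed to a concentration series. Read-out is [3H]hypoxanthine incorporation into nucleic acid. IC50 taken from non-linear regression of the dose–response curve.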

Plasmodium falciparum [17] = assay: Antimalarial activity against pyrimethamine-resistant Plasmodium falciparum clinical isolate harboring S108N, N51I, C59R mutation in DHFR assessed as decrease in parasitaemia; format: functional, organism-based; procedure, shortened: as §4
[18] = Tmax in CD-1 mouse at 25 mg/kg, po; format: ADME, organism-based; design: dose 25 mg/kg, route oral; conditions: in vivo
Procedure, shortened: (§5)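 Mice dosed with 25 mg/kg p.o. as a 2.5 mg/ml suspension in 0.5% CMC, or with 5 mg/kg i.v. at 1 mg/ml in 10% NMP, 30% PEG 400 and 60% of 10% vitamin E-TPGS. Blood sampled at several time points. Plasma extracted with acidified acetonitrile (8:1) and quantified by LC-MS, LLOQ 12 ng/ml.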

[19] = Tmax in Wistar rat at 25 mg/kg, po; format: ADME, organism-based; design: dose 25 mg/kg, route oral; conditions: in vivo
Procedure, shortened: (§6)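 Rats dosed with 25 mg/kg p.o. as a 2.5 mg/ml suspension in 0.5% CMC, or with 5 mg/kg i.v. at 1 mg/ml in 10% NMP, 30% PEG 400 and 60% of 10% vitamin E-TPGS. Plasma sampled over time, extracted with acidified acetonitrile (8:1) and quantified by LC-MS, LLOQ 12 ng/ml.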

[20] = AUC in CD-1 mouse at 25 mg/kg, po; format: ADME, organism-based; design: dose 25 mg/kg, route oral; conditions: plasma; procedure, shortened: as §5
[21] = Half life in CD-1 mouse at 25 mg/kg, po; format: ADME, organism-based; design: dose 25 mg/kg, route oral; conditions: in vivo; procedure, shortened: as §5
[22] = Half life in Wistar rat at 25 mg/kg, po; format: ADME, organism-based; design: dose 25 mg/kg, route oral; conditions: in vivo; procedure, shortened: as §6
[23] = Volume of distribution in CD-1 mouse at 5 mg/kg, iv; format: ADME, organism-based; design: dose 5 mg/kg, route intravenous; conditions: in vivo; procedure, shortened: as §5
[24] = Volume of distribution in Wistar rat at 5 mg/kg, iv; format: ADME, organism-based; design: dose 5 mg/kg, route intravenous; conditions: in vivo; procedure, shortened: as §6
[25] = Clearance in CD-1 mouse at 5 mg/kg, iv; format: ADME, organism-based; design: dose 5 mg/kg, route intravenous; conditions: in vivo; procedure, shortened: as §5
[26] = Clearance in Wistar rat at 5 mg/kg, iv; format: ADME, organism-based; design: dose 5 mg/kg, route intravenous; conditions: in vivo; procedure, shortened: as §6
[27] = Half life in Wistar rat at 5 mg/kg, iv; format: ADME, organism-based; design: dose 5 mg/kg, route intravenous; conditions: in vivo; procedure, shortened: as §6
Plasmodium berghei [28] = assay: Antimalarial activity against Plasmodium berghei ANKA infected in NMRI mice (Mus musculus) assessed as reduction in parasitemia at 10 mg/kg, perorally administered as single dose measured on day 3 postinfection; format: functional; design: scale not given: the % may be the effect or the level left; conditions: route oral; procedure, shortened: as §1
Plasmodium berghei [29] = assay: Antimalarial activity against Plasmodium berghei ANKA infected in NMRI mice (Mus musculus) assessed as reduction in parasitemia at 30 mg/kg, perorally administered as single dose measured on day 3 postinfection; format: functional; design: scale not given: the % may be the effect or the level left; conditions: route oral; procedure, shortened: as §1

## COc1ccc(OC)c(CNc2ccc3nc(N)nc(N)c3c2Cl)c1
Plasmodium berghei [1]
  Activity: >99.99%
Plasmodium berghei [2]
  Survival: 6 days
Plasmodium berghei [3]
  Survival: 8.1 days
Plasmodium berghei [4]
  Survival: 12 days
Plasmodium berghei [5]
  Survival: 23.4 days
Plasmodium berghei [6]
  Activity: inactive
Plasmodium berghei [7]
  Activity: 0%
Plasmodium berghei [8]
  Activity: 0%
Plasmodium berghei [9]
  Activity: 50%
Plasmodium berghei [10]
  Activity: 80%
Plasmodium berghei [11]
  Activity: 20%
Mus musculus [12]
  Activity: 0%
Mus musculus [13]
  Activity: 0%
Mus musculus [14]
  Activity: 0%
[15]
  Ki: 0.39 nM
Dihydrofolate reductase
  Ki: 10.2 nM
Plasmodium falciparum [16]
  IC50: 4.48 nM
Plasmodium falciparum [17]
  IC50: 11.7 nM
[18]
  Tmax: 4 h
[19]
  Tmax: 4 h
[20]
  AUC: 44.6 µM·h
[21]
  half-life: 4.84 h
[22]
  half-life: 9.3 h
[23]
  Vd: 2.85 L/kg
[24]
  Vd: 4.7 L/kg
[25]
  clearance: 51.1 mL/min/kg
[26]
  clearance: 17 mL/min/kg
[27]
  half-life: 3.5 h
Plasmodium berghei [28]
  Activity: 59%
Plasmodium berghei [29]
  Activity: >99.99%
